Screening data: PubChem, Broad Institute
DENV2 CPE rescue = protects cells from dengue virus 2 cytopathic effect; 350,000 compounds, 1.7% hits; CPE inhibition, % at 9.99 µM; DENV2-infected cells, cytopathic effect rescue, plate reader; AID 651640; in the data active means CPE inhibition above about 20%, passing the limit was not always enough; inconclusive means no clear call, values can overlap the other calls; tested in BHK-21 cells;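 further: 0% = median of neutral control wells and 100% = median of positive control wells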
PfHsp90 set2 = reduces growth (ATP signal) of yeast expressing P. falciparum Hsp90; S. cerevisiae expressing PfHsp90, BacTiter-Glo ATP, 48 h; yeast lacking PDR1 and PDR3 efflux regulators; inhibition, % at 9.4 µM; 310,000 compounds, 0.32% hits; AID 504621;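 active means every replicate shows inhibition above about 80%, whatever the replicate mean, limit read from the data; inconclusive means mean inhibition reaches the set limit but some replicate falls short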;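 further: 0% = DMSO neutral controls and 100% = 20 µM radicicol positive controls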
S100A4 MyoIIA = inhibitors of human S100A4 binding to myosin IIA peptide. P26447. S100A4/TAMRA-MyoIIA peptide fluorescence polarization. inhibition, % at 10.7 µM. 360,000 compounds, 0.14% hits;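 active means mean inhibition of at least 70% across replicates, with every replicate also reaching that level; inconclusive means mean inhibition reaches 70% but some replicates fall short; inactive means mean inhibition below 70%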
Target sequence (P26447 whole entry, looked up): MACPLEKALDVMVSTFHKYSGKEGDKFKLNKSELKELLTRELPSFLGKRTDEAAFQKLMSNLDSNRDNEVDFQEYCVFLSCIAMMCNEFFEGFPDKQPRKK
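Material: S100A4 monomer protein / Buffer or medium: 50 mM HEPES pH 7.2, 10 mM CaCl2, 100 mM KCl / Times: 5 min incubation before reading / Benchmarks: neutral control DMSO, positive control TFP / Reagent: labelled myosin peptide probe, 5 nM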
Ecoli rRNA inh = inhibitors of bacterial rRNA selective over humanized ribosomes; E. coli WT GFP vs humanized-ribosome RFP mutants, fluorescence, 24 h; active compounds read low; DMSO median 0, no signal -100; GFP signal change (wild-type ribosome), % (test concentration not listed); 350,000 compounds, 1.6% hits; AID 720706;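 active means significant combined selectivity score with lowered wild-type GFP, culture density cut under 30%, mutant RFP and density less affected; inactive means any of these conditions unmet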
AF4-AF9 inh = blocks AF4 peptide binding to human AF9 | inhibition, % at 10 µM | AID 651704 | AlphaScreen, biotin-AF4 peptide binding to FLAG-AF9 | P42568 | 350,000 compounds, 0.47% hits;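 active means every replicate reaching a set inhibition limit, whatever the replicate mean, cut at about 25% in these data; inconclusive means mean inhibition reaches that limit but some replicates miss it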;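 further: 0% = plate neutral control median and 100% = total signal loss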
Target sequence (P42568 whole entry, looked up): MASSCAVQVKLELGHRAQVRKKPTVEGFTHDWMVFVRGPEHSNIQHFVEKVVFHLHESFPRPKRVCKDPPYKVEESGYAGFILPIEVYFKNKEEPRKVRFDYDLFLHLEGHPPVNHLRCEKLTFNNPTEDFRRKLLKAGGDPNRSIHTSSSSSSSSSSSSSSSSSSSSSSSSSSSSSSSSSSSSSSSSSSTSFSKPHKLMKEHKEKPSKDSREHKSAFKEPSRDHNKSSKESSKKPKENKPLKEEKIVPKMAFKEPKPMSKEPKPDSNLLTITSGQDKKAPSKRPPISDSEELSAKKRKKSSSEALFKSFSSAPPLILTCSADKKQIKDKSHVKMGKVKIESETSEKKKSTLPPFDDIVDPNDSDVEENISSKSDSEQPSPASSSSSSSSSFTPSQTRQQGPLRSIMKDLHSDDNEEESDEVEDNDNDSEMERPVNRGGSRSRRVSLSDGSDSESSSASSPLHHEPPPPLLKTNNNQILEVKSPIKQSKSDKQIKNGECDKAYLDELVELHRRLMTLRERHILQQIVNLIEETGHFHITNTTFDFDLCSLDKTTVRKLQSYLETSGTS
Cneo AK release = causes C. neoformans cell lysis. adenylate kinase release luminescence, 4 h; normalised: neutral wells 0, clomiphene wells 100. lysis activity, % at 15 µM. 360,000 compounds, 0.2% hits;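 active means mean lysis activity across replicates of at least 80%, whatever share of replicates individually reach that level; inactive means mean lysis activity below 80%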
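Assay system: C. neoformans cells. Amount: yeast cell density of 5 × 10^6 cells/mL. Technique: AK luminescence. Buffer or medium: YPD. Times: static 4 h at 37 °C with compound, 1 h detection. Dosing: single-point compound dose. Read-out: lysis from increased AK signal.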
Numbers without * were called inactive; ? = inconclusive; . = not tested or not shown; ! = a repeat was not active. A selection: hits, their analogues and other compounds. The true share with any hit is near 3.2%.

SMILES	DENV2 CPE rescue	PfHsp90 set2	S100A4 MyoIIA	Ecoli rRNA inh	AF4-AF9 inh	Cneo AK release
O=C(c1ccc2c(c1)OCO2)N1CC2(C1)[C@@H](c1ccccc1)[C@H](CO)N2C(=O)C1CCC1	-6	.	1	1	-3	.
CN(C)CCCN(Cc1ccccc1)C(=S)Nc1cccc(C(F)(F)F)c1	.	0	.	.	.	.
Cc1ccccc1S(=O)(=O)N1[C@H](C#N)[C@@H](c2ccccc2-c2cccc(F)c2)[C@@H]1CO	.	.	.	-24	.	.
CC(C)(C)OC(=O)N[C@H]1C=C[C@@H](CC(=O)OCC(F)(F)F)C1	36*	.	-3	8	-1	.
C[C@H](CO)N1C[C@H](C)[C@@H](CN(C)S(=O)(=O)c2cn(C)cn2)Oc2ccc(NC(=O)CCCCCC(=O)Nc3ccccc3N)cc2CC1=O	5	.	-13	2	0	-1
COc1cccc(-c2ccc3c(c2)[C@H]2[C@H](CCN2C(=O)Cc2ccncc2)[C@H](CO)N3C)c1	-2	.	-4	1	0	91*
C[C@H]1CN([C@@H](C)CO)C(=O)c2cc(Br)cnc2O[C@@H]1CN(C)C(=O)Nc1ccc(C(F)(F)F)cc1	18	.	4	-12*!	0	3
CCCC(=O)Nc1ccc2c(c1)C(=O)N(C)C[C@@H](OC)[C@H](C)CN(Cc1ccccc1)[C@@H](C)CO2	-5	.	-15	-3	1	-6
C[C@@H]1CN([C@@H](C)CO)C(=O)c2c(c3ccccc3n2C)-c2ccccc2CO[C@@H]1CN(C)C(=O)[C@@H](Cc1ccccc1)N(C)C	-6	.	38	0	12	2
COc1ccccc1-c1c(C(F)(F)F)oc2cc(OS(C)(=O)=O)ccc2c1=O	-10	17	0	-26*	-3	-10
COc1ccc(S(=O)(=O)N2CC(=O)Nc3ccccc32)cc1Cl	-3	11	3	-33*	0	-1
CCNC(=O)[C@@H]1[C@@H](CO)[C@@H]2Cn3c(cccc3=O)[C@H]1N2C(=O)c1ccc(F)cc1	-7	.	1	3	-30	.
CC1=C(N2CCOCC2)CCC1=O	-6	37	85*	10	-1	-4
CC(C)c1cn(CC[C@@H]2CC[C@@H](NC(=O)Nc3cc(Cl)cc(Cl)c3)[C@H](CO)O2)nn1	1	.	?	-22	1	-1
COc1cccc(S(=O)(=O)Nc2ccc3c(c2)C(=O)N(C)[C@H]2CC[C@H](CC(=O)Nc4cc(F)ccc4F)O[C@@H]2CO3)c1	.	.	.	-4	.	.
COc1ccc(/C=N\NC(=O)c2ccc(-c3ccccc3)cc2)cc1COC(C)=O	56*	-20	-2	-25*	-7	-1
Cc1ccc(-c2ccc3c(c2)O[C@@H](CN(C)Cc2ccncc2)[C@@H](C)CN([C@@H](C)CO)S3(=O)=O)cc1	8	.	5	-4	-2	-2
C[C@H]1CN([C@@H](C)CO)C(=O)Cc2cc(NC(=O)CCC(F)(F)F)ccc2O[C@H]1CN(C)Cc1ccccc1	0	.	7	-5	-3	3
CCNC(=O)C[C@H]1CC[C@@H]2[C@H](COc3ccc(NC(=O)Nc4cccc(OC)c4)cc3C(=O)N2C)O1	-3	.	.	1	.	-2
C[C@@H]1CN([C@@H](C)CO)C(=O)Cc2cc(NC(=O)Cn3cnnn3)ccc2O[C@@H]1CN(C)Cc1ccc(Cl)c(Cl)c1	9	.	-4	-2	6	-1
CCCC(=O)N1CCC(Cc2ccccc2)CC1	-2	-3	-23	10	-2	0
C[C@@H]1CCCCO[C@H](CN(C)C(=O)NC2CCCCC2)[C@@H](C)CN([C@H](C)CO)C(=O)c2cc(NC(=O)NC3CCCCC3)ccc2O1	78*	.	-4	0	0	-12
COc1ccc(N2C(=O)C3C(C2=O)C3(c2ccccc2)c2ccccc2)cc1 (stereo not drawn)	?	-27	4	-20*	-1	.
COc1ccc2c3c([nH]c2c1)[C@@H](CO)N(Cc1cccc(F)c1)CC31CCN(C(C)=O)CC1	8	.	2	1	-6	.
C[C@@H](O)C#Cc1cnc2c(c1)C(=O)N([C@@H](C)CO)C[C@H](C)[C@H](CN(C)C(=O)c1ccc(F)cc1)O2	-6	.	8	5	-5	-14
SMILES	DENV2 CPE rescue	PfHsp90 set2	S100A4 MyoIIA	Ecoli rRNA inh	AF4-AF9 inh	Cneo AK release
O=C(C[C@@H]1CC[C@H](NC(=O)c2ccccc2)[C@H](CO)O1)Nc1ccc(-c2ccccc2)cc1	-6	.	1	-20	3	1
Cc1ccc(S(=O)(=O)N(C)C[C@@H]2Oc3ccc(NC(=O)CCCCCC(=O)Nc4ccccc4N)cc3CC(=O)N([C@H](C)CO)C[C@H]2C)cc1	-4	.	-20	-1	1	-2
C/C(Cn1ncc(N2CCOCC2)c(Cl)c1=O)=N\O	29*	4	1	20	-1	0
C/C=C/c1ccc([C@@H]2[C@H](CO)N3CCCCN(C(=O)Nc4ccc(OC)cc4)C[C@@H]23)cc1	5	.	10	3	13	0
COc1cccc(COC(=O)CSCC(=O)Nc2ccc(C)cc2)c1OC	72*	.	-3	.	-1	-1
CCOc1cccc(/C=N/NC(=O)c2cccnc2)c1O	?	-1	2	-16	2	0
O=C(Nc1ccc(F)cc1)C1CC2CCC1C2 (stereo not drawn)	-1	-8	-11	-3	-10	1
CCCN(C)C[C@@H]1OCCCC[C@@H](C)Oc2ccc(NC(=O)Nc3ccc(C(F)(F)F)cc3)cc2C(=O)N([C@H](C)CO)C[C@@H]1C	28*	.	34	1	4	-1
COc1cc2cc(CCCOC(=O)CCC(=O)O)oc(=O)c2cc1OC	28*	6	-4	-1	2	1
CCN1[C@@H]2Cn3c(ccc(-c4ccc(OC)cc4)c3=O)[C@H]1[C@@H](C(=O)NCC1CC1)[C@@H]2CO	-12	.	4	-2	-19	0
CC(C)CC#Cc1cnc2c(c1)C(=O)N([C@@H](C)CO)C[C@H](C)[C@H](CN(C)Cc1ccc(C(=O)O)cc1)O2	78*	.	6	2	-9	6
Cc1c(N=C2C=C(Br)C(=O)C(Br)=C2)c(=O)n(-c2ccccc2)n1C	-4	12	-6	-11	6	.
C[C@@H]1CN([C@@H](C)CO)C(=O)Cc2cc(NC(=O)Nc3cccc4ccccc34)ccc2O[C@H]1CN(C)C	21*	.	2	2	3	29
CCOc1cccc(-c2c(C(=O)N/N=C/c3ccc(Br)cc3)nnn2-c2nonc2N)c1	47*	-26	-7	-11	0	1
Cc1ccc(SCCN2CCC(NC(=O)OCc3ccccc3)CCC2=O)cc1 (stereo not drawn)	32*	-18	3	-18	0	1
CNC[C@H]1OCCCC[C@H](C)Oc2ccc(NC(=O)Nc3ccc4c(c3)OCO4)cc2C(=O)N([C@H](C)CO)C[C@@H]1C	.	.	.	5	.	.
